According to ChEMBL document CHEMBL4038305, “Benzoxaborole Antimalarial Agents. Part 5. Lead Optimization of Novel Amide Pyrazinyloxy Benzoxaboroles and Identification of a Preclinical Candidate” (J Med Chem, 2017):

Experiments:
[1] = tested on: Plasmodium berghei; assay: Antimalarial activity against Plasmodium berghei infected in Swiss Webster mouse assessed as mouse survival rate at 3 mg/kg administered once daily via oral gavage for 4 consecutive days beginning 1 hr after infection measured on day 6 post infection relative to control; format: functional
How it was run: (§1)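 P. berghei-infected erythrocytes taken from a previously infected mouse were injected intraperitoneally. Oral dosing, once daily for 4 consecutive days, began 1 h after infection, in polyethylene glycol 300/propylene glycol/water (55/25/20 by weight). Chloroquine at 30 mg/kg was the positive control, with a vehicle-only group. Percent survival was recorded daily from day 4 to day 20.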

[2] = AUC (0 to infinity) in Sprague-Dawley rat at 5 mg/kg, po via gavage by HPLC/MS analysis; format: ADME, organism-based; set-up: dose 5 mg/kg, route oral, time infinity; conditions: in vivo
[3] = AUC (0 to infinity) in Beagle dog at 5 mg/kg, po via gavage by HPLC/MS analysis; format: ADME, organism-based, Canis lupus familiaris; set-up: dose 5 mg/kg, time infinity, route oral; conditions: in vivo
[4] = AUC (0 to infinity) in Beagle dog at 5 mg/kg, iv by HPLC/MS analysis; format: ADME, organism-based, Canis lupus familiaris; set-up: dose 5 mg/kg, time infinity, route intravenous; conditions: in vivo
[5] = tested on: Plasmodium falciparum; assay: Antimalarial activity against Plasmodium falciparum TM90C2B infected in human erythrocytes assessed as reduction in [3H]-hypoxanthine incorporation preincubated for 24 hrs followed by [3H]-hypoxanthine addition measured after 24 hrs by scintillation counting method; format: functional, cell-based
[6] = tested on: Plasmodium falciparum; assay: Antimalarial activity against intraerythrocytic stage of Plasmodium falciparum assessed as time required for maximal killing effect at 30 times IC50 preincubated for 24 hrs followed by [3H]-hypoxanthine addition measured after 24 hrs by scintillation counting method; format: functional
How it was run: (§2)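 In vitro P. falciparum parasite reduction ratio assay run at 10×, 30× and 100× IC50. Derived parameters: lag phase (time to maximal killing), PRR (parasites killed per life cycle) and PCT99.9% (time to clear 99.9% of the initial parasite population).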

[7] = tested on: Plasmodium falciparum; assay: Antimalarial activity against intraerythrocytic stage of Plasmodium falciparum assessed as parasite reduction ratio at 10 times IC50 preincubated for 24 hrs followed by [3H]-hypoxanthine addition measured after 24 hrs by scintillation counting method; format: functional; how it was run: as §2
[8] = tested on: Plasmodium falciparum; assay: Antimalarial activity against intraerythrocytic stage of Plasmodium falciparum assessed as time required to clear 99.9% of initial parasite population at 30 times IC50 preincubated for 24 hrs followed by [3H]-hypoxanthine addition measured after 24 hrs by scintillation counting method; format: functional; how it was run: as §2
[9] = tested on: Salmonella typhimurium; assay: Genotoxicity in Salmonella typhimurium TA98 assessed as number of revertants per plate at 1.5 ug/plate in absence of rat liver S9 fraction by Ames test (reference value: 14 +/- 6); format: toxicity; conditions: salmonella enterica subsp. enterica serovar typhimurium
[10] = tested on: Salmonella typhimurium; assay: Genotoxicity in Salmonella typhimurium TA98 assessed as number of revertants per plate at 50 ug/plate in absence of rat liver S9 fraction by Ames test (reference value: 14 +/- 6); format: toxicity; conditions: salmonella enterica subsp. enterica serovar typhimurium
[11] = tested on: Salmonella typhimurium; assay: Genotoxicity in Salmonella typhimurium TA98 assessed as number of revertants per plate at 1.5 ug/plate in presence of rat liver S9 fraction by Ames test (reference value: 19 +/- 8); format: toxicity; conditions: salmonella enterica subsp. enterica serovar typhimurium
[12] = tested on: Salmonella typhimurium; assay: Genotoxicity in Salmonella typhimurium TA98 assessed as number of revertants per plate at 5 ug/plate in presence of rat liver S9 fraction by Ames test (reference value: 19 +/- 8); format: toxicity; conditions: salmonella enterica subsp. enterica serovar typhimurium
[13] = tested on: Salmonella typhimurium; assay: Genotoxicity in Salmonella typhimurium TA98 assessed as number of revertants per plate at 15 ug/plate in presence of rat liver S9 fraction by Ames test (reference value: 19 +/- 8); format: toxicity; conditions: salmonella enterica subsp. enterica serovar typhimurium
[14] = tested on: Salmonella typhimurium; assay: Genotoxicity in Salmonella typhimurium TA98 assessed as number of revertants per plate at 500 ug/plate in presence of rat liver S9 fraction by Ames test (reference value: 19 +/- 8); format: toxicity; conditions: salmonella enterica subsp. enterica serovar typhimurium
[15] = tested on: Salmonella typhimurium; assay: Genotoxicity in Salmonella typhimurium TA100 assessed as number of revertants per plate at 5000 ug/plate in absence of rat liver S9 fraction by Ames test (reference value: 154 +/- 9); format: toxicity; conditions: salmonella enterica subsp. enterica serovar typhimurium
[16] = tested on: Salmonella typhimurium; assay: Genotoxicity in Salmonella typhimurium TA1535 assessed as number of revertants per plate at 5 ug/plate in absence of rat liver S9 fraction by Ames test (reference value: 10 +/- 3); format: toxicity; conditions: salmonella enterica subsp. enterica serovar typhimurium
[17] = tested on: Salmonella typhimurium; assay: Genotoxicity in Salmonella typhimurium TA1535 assessed as number of revertants per plate at 50 ug/plate in absence of rat liver S9 fraction by Ames test (reference value: 10 +/- 3); format: toxicity; conditions: salmonella enterica subsp. enterica serovar typhimurium
[18] = tested on: Salmonella typhimurium; assay: Genotoxicity in Salmonella typhimurium TA1535 assessed as number of revertants per plate at 1.5 ug/plate in presence of rat liver S9 fraction by Ames test (reference value: 10); format: toxicity; conditions: salmonella enterica subsp. enterica serovar typhimurium
[19] = tested on: Salmonella typhimurium; assay: Genotoxicity in Salmonella typhimurium TA1535 assessed as number of revertants per plate at 5000 ug/plate in presence of rat liver S9 fraction by Ames test (reference value: 10); format: toxicity; conditions: salmonella enterica subsp. enterica serovar typhimurium
[20] = tested on: Salmonella typhimurium; assay: Genotoxicity in Salmonella typhimurium TA1537 assessed as number of revertants per plate at 1.5 ug/plate in absence of rat liver S9 fraction by Ames test (reference value: 19 +/- 9); format: toxicity; conditions: salmonella enterica subsp. enterica serovar typhimurium
[21] = tested on: Salmonella typhimurium; assay: Genotoxicity in Salmonella typhimurium TA1537 assessed as number of revertants per plate at 50 ug/plate in absence of rat liver S9 fraction by Ames test (reference value: 19 +/- 9); format: toxicity; conditions: salmonella enterica subsp. enterica serovar typhimurium
[22] = tested on: Escherichia coli; assay: Genotoxicity in Escherichia coli WP2uvrA assessed as number of revertants per plate at 15 ug/plate in absence of rat liver S9 fraction by Ames test (reference value: 45 +/- 9); format: toxicity
[23] = tested on: Escherichia coli; assay: Genotoxicity in Escherichia coli WP2uvrA assessed as number of revertants per plate at 15 ug/plate in presence of rat liver S9 fraction by Ames test (reference value: 42 +/- 6); format: toxicity
[24] = tested on: Lymphocyte; assay: Genotoxicity in human lymphocytes assessed as replication index at 355.15 ug/mL after 28 hrs in absence of rat liver S9 fraction by micronucleus assay relative to control; format: toxicity, cell-based
How it was run: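 Human lymphocytes exposed for 3 h with or without rat liver S9, or 28 h without S9, with 1% DMSO as vehicle control. Replication index = (binucleated + 2 × multinucleated cells)/total cells. Cytotoxicity (%) = 100 − (RI treated/RI vehicle) × 100.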

[25] = tested on: Lymphocyte; assay: Genotoxicity in human lymphocytes assessed as increase in frequency of micronucleated cells at 160 ug/mL after 3 hrs in presence of rat liver S9 fraction by micronucleus assay (reference value: 0.63%); format: toxicity, cell-based; conditions: s9, 3 h
[26] = tested on: Rattus norvegicus; assay: Genotoxicity in rat assessed as change in polychromatic erythrocytes in bone marrow at 1000 mg/kg administered via oral gavage measured after 24 hrs post dose by micronucleus assay relative to control; format: toxicity, organism-based; conditions: in vivo
[27] = tested on: Rattus norvegicus; assay: Genotoxicity in rat assessed as change in polychromatic erythrocytes in bone marrow at 2000 mg/kg administered via oral gavage measured after 48 hrs post dose by micronucleus assay relative to control; format: toxicity, organism-based; conditions: in vivo
[28] = tested on: Rattus norvegicus; assay: Genotoxicity in rat assessed as micronucleated polychromatic erythrocytes in bone marrow at 1000 mg/kg administered via oral gavage measured after 24 hrs post dose by micronucleus assay (reference value: 0.07 +/- 0.05%); format: toxicity, organism-based; conditions: in vivo
[29] = tested on: Lymphocyte; assay: Genotoxicity in human lymphocytes at 0.5 to 355 ug/mL after 3 hrs in presence of rat liver S9 fraction by micronucleus assay; format: toxicity, cell-based; conditions: s9, 3 h
[30] = tested on: Plasmodium berghei; assay: Antimalarial activity against Plasmodium berghei infected in Swiss Webster mouse assessed as mouse survival rate at 200 mg/kg administered once daily via oral gavage for 4 consecutive days beginning 1 hr after infection measured on day 16 post infection relative to control; format: functional; how it was run: as §1

Question: For Cc1c(Oc2cnc(C(=O)NC(C)CO)cn2)ccc2c1B(O)OC2 (stereo not given), which survival at 3 mg/kg [1] is on record?
Answer: 60%

Question: What does the source list for Cc1c(Oc2cnc(C(=O)N3CC(C)(O)C3)cn2)ccc2c1B(O)OC2?
Answer: AUC(0-inf) [2]: 20.8 µg·h/mL; AUC(0-inf) [3]: 214 µg·h/mL; AUC(0-inf) [4]: 168 µg·h/mL; IC50 [5]: 60 nM; Time [6]: 0 h; log(ratio) [7]: 4.1; T99.9% [8]: 30 h; Activity [9]: 15; Activity [10]: 14; Activity [11]: 20; Activity [12]: 15; Activity [13]: 13; Activity [14]: 18; Activity [15]: 20; Activity [16]: 8; Activity [17]: 8; Activity [18]: 9; Activity [19]: 6; Activity [20]: 15; Activity [21]: 12; Activity [22]: 41; Activity [23]: 50; Activity [24]: 33%; Activity [25]: 0.5%; Activity [26]: 0%; Activity [27]: -12%; Activity [28]: 0.08%

Question: Which Activity [29] does the source give for Cc1c(Oc2cnc(C(=O)NCCO)cn2)ccc2c1B(O)OC2 here?
Answer: Non-Toxic

Question: Which survival at 200 mg/kg [30] does the source give for CCCC1(O)CN(C(=O)c2cnc(Oc3ccc4c(c3C)B(O)OC4)cn2)C1 here?
Answer: 100%
